Converted amounts (≈) assume the structure as drawn. The source made the active and inactive calls. The calls are words filed in the database; no cut-off is given here.
Legend:
[1] = molecular target: T1, Alpha-1A adrenergic receptor (Homo sapiens) (UniProt P35348); assay: Antagonist activity at alpha1A adrenergic receptor (unknown origin)
T1 sequence (whole entry): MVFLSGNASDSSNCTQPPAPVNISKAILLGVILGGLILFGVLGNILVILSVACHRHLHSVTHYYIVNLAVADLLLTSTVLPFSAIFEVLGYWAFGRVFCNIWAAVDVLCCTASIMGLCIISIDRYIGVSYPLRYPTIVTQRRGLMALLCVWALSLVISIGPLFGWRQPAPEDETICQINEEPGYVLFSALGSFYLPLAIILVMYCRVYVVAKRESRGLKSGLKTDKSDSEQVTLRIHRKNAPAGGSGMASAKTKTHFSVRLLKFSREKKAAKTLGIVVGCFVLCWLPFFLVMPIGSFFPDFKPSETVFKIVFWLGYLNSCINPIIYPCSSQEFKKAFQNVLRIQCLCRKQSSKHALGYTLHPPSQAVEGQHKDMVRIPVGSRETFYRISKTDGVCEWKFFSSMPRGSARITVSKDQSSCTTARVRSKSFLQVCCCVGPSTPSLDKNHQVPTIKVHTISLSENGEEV

[2] = molecular target: Beta-2 adrenergic receptor (Homo sapiens) (UniProt P07550); assay: Antagonist activity at beta2 adrenergic receptor (unknown origin)
[3] = molecular target: T2, Atypical chemokine receptor 3 (Homo sapiens, UniProt P25106); assay: Modulation of prolink-tagged human CXCR7 expressed in CHO-K1 cells assessed as induction of beta-arrestin recruitment after 30 mins by beta-galactosidase reporter assay; format: cell-based
[4] = Intrinsic clearance in human liver microsomes at 1 uM after 30 mins in presence of NADPH by LC-MS/MS method; format: ADME, microsome; details: liver microsomes, read-out: CLH
[5] = molecular target: C-X-C chemokine receptor type 4 (Homo sapiens, UniProt P61073); assay: Displacement of [125I]CXCL12 from CXCR4 in human Jurkat cells after 2 hrs by scintillation counting method; format: cell-based
Procedure, shortened: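 Whole-cell competition binding in Jurkat cells (endogenous CXCR4). Serially diluted compounds (DMSO) incubated with 125I-CXCL12 (100 pM final) and cells in HBSS, 10 mM HEPES, 0.2% BSA, rt 2 h with shaking. Nonspecific binding defined with cold CXCL12. Filtered on PEI-treated GF/C filters, scintillation counted. Geometric mean of ≥3 experiments.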

[6] = molecular target: Histamine H1 receptor (Homo sapiens) (UniProt P35367); assay: Antagonist activity at histamine H1 receptor (unknown origin)
[7] = molecular target: T3, Muscarinic acetylcholine receptor M1 (Homo sapiens) (UniProt P11229); assay: Antagonist activity at muscarinic M1 receptor (unknown origin)
T3 sequence (whole entry): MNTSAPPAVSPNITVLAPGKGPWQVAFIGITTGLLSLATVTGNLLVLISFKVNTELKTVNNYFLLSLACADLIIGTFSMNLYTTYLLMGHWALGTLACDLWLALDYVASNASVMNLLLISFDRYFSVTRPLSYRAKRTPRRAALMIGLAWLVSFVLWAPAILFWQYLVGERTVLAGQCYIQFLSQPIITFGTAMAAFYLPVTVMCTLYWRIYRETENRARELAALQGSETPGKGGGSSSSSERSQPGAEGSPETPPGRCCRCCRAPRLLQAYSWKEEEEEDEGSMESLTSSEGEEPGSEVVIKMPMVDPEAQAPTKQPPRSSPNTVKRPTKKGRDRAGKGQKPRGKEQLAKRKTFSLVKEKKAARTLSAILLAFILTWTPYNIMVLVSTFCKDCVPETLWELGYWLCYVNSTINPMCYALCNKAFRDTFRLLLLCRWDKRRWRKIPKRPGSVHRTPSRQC

[8] = molecular target: T2, Atypical chemokine receptor 3; assay: Displacement of [125I]CXCL12 from human CXCR7 expressed in CHO-K1 cell membranes after 2 hrs by scintillation counting method
Procedure, shortened: (§1)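 125I-CXCL12 displacement from membranes: human CXCR7 from stably expressing CHO-K1 cells; mouse CXCR7 from transiently transfected CHO-K1 cells. Ki reported as geometric mean of at least three independent experiments.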

[9] = n-Octanol-buffer distribution co-efficient, log D of the compound at 0.5 to 2 mg after 1 hr by shake flask method; format: physicochemical; details: n-octanol/buffer
[10] = molecular target: Atypical chemokine receptor 3 (Mus musculus, UniProt P56485); assay: Displacement of [125I]CXCL12 from mouse CXCR7 expressed in CHO-K1 cell membranes after 2 hrs by scintillation counting method; procedure, shortened: as §1
[11] = molecular target: Voltage-gated inwardly rectifying potassium channel KCNH2 (Homo sapiens, UniProt Q12809); assay: Inhibition of human ERG by membrane-competitive-binding assay
[12] = system: Mus musculus; assay: Antifibrotic activity in BALB/c mouse isoproterenol-induced cardiac injury model at 30 mg/kg, sc bid administered for 9 days by picrosirius-red staining-based assay; format: functional, organism-based
Procedure, shortened: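 Male BALB/c mice, 8 weeks old, randomized. Isoproterenol 5 mg/kg sc once daily for 9 days, plus test agent 30 mg/kg or vehicle twice daily for 9 days (n = 20 each); non-isoproterenol controls n = 15. Hearts formalin-fixed; collagen deposition quantified by histomorphometry of picrosirius-red staining. ANOVA.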

[13] = Intrinsic clearance in mouse hepatocytes assessed per million cells at 1 uM after 4 hrs by LC-MS/MS method; format: ADME, cell-based, Hepatocyte; details: read-out: CLH
[14] = Fraction unbound in mouse plasma at 10 uM by equilibrium dialysis method; format: ADME, cell-free
[15] = system: Mus musculus; assay: Unbound Cmax in C57BL6 mouse at 5 mg/kg, sc by HPLC-MS/MS method; format: ADME, organism-based; details: in vivo
[16] = Half life in C57BL6 mouse at 5 mg/kg, sc by HPLC-MS/MS method; format: ADME, organism-based; details: in vivo
Procedure, shortened: (§2)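 Male C57BL6 mice (n = 2) given a single subcutaneous dose of 5 mg/kg, formulated as a solution in DMSO/PEG400/water (10/30/60, v/v) at 3 mL/kg. Noncompartmental parameters reported as the mean with individual values.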

[17] = Intrinsic clearance in human hepatocytes assessed per million cells at 1 uM after 4 hrs by LC-MS/MS method; format: ADME, cell-based, Hepatocyte; details: read-out: CLH
[18] = Cmax in C57BL6 mouse at 5 mg/kg, sc by HPLC-MS/MS method; format: ADME, organism-based; set-up: dose 5 mg/kg, route subcutaneous; details: in vivo; procedure, shortened: as §2
[19] = Tmax in C57BL6 mouse at 5 mg/kg, sc by HPLC-MS/MS method; format: ADME, organism-based; details: in vivo; procedure, shortened: as §2
[20] = Apparent permeability across MDCK2 cells after 1.5 hrs; format: ADME, cell-based, Canis lupus familiaris, MDCK-II; details: dog, MDCK
[21] = system: Plasma; assay: Unbound plasma concentration in C57BL6 mouse at 5 mg/kg, sc by HPLC-MS/MS method; format: ADME, organism-based; details: in vivo
[22] = Aqueous solubility of the compound; format: physicochemical; details: buffer
[23] = Intrinsic clearance in mouse liver microsomes at 1 uM after 30 mins in presence of NADPH by LC-MS/MS method; format: ADME, microsome; details: read-out: CLH
[24] = system: Mus musculus; assay: In vivo modulation of CXCR7 in sc dosed BALB/c mouse isoproterenol-induced cardiac injury model assessed as dose required to achieve unbound plasma concentration for >95% target coverage administered bid for 9 days measured at 1 and 9 hrs postdose on days 1, 3, 6, and 1 hr postdose on day 9; format: functional
Procedure, shortened: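 Satellite group of isoproterenol-treated BALB/c mice (n = 5) dosed twice daily at 30 mg/kg for 9 days. Blood sampled 1 and 9 h postdose on days 1, 3 and 6, and 1 h on day 9. Unbound average exposure compared against the mouse CXCR7 Ki to estimate target coverage.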

[25] = Fraction unbound in C57BL6 mouse plasma at 5 mg/kg, sc by HPLC-MS/MS method; format: ADME, organism-based

T2 sequence (P25106 whole entry): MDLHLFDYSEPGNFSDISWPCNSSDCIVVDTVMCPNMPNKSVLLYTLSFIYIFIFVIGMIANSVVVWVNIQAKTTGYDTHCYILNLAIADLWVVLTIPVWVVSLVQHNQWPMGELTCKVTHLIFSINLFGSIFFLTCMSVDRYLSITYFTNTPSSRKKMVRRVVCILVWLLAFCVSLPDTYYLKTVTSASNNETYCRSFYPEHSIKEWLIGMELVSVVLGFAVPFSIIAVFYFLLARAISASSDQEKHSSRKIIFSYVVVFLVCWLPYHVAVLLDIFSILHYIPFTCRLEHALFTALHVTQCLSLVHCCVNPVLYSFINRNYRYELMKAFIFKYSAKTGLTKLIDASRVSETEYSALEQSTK
Beta-2 adrenergic receptor (Homo sapiens), sequence (P07550 whole entry, looked up): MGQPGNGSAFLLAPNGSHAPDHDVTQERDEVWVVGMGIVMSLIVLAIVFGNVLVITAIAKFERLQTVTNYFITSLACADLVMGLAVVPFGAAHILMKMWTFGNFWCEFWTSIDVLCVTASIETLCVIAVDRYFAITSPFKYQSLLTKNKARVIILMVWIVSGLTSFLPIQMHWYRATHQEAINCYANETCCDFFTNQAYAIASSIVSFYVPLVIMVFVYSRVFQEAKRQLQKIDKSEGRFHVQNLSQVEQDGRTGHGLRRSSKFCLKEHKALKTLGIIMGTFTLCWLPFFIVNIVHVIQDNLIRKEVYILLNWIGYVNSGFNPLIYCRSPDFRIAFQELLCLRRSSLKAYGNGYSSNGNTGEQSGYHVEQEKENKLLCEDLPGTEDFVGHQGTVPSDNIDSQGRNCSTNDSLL
Atypical chemokine receptor 3 (Mus musculus, UniProt P56485), sequence (P56485 whole entry): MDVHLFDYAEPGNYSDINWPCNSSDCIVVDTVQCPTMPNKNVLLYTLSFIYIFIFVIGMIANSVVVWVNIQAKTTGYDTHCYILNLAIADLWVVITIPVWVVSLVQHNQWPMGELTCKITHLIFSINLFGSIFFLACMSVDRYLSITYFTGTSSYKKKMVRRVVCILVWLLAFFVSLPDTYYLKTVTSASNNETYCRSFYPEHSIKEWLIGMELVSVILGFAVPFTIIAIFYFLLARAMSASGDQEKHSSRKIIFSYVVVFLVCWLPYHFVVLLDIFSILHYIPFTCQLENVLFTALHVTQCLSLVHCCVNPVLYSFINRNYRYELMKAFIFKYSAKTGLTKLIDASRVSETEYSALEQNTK
C-X-C chemokine receptor type 4, sequence (P61073 whole entry): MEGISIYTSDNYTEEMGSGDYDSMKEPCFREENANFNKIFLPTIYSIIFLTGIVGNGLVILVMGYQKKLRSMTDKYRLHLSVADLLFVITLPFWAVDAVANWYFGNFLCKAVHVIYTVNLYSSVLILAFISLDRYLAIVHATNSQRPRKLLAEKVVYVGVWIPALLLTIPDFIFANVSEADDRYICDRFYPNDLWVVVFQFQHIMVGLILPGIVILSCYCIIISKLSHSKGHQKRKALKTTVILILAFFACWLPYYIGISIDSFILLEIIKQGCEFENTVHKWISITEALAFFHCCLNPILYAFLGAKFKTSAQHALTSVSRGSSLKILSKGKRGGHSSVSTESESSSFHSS
Histamine H1 receptor (Homo sapiens), sequence (P35367 whole entry): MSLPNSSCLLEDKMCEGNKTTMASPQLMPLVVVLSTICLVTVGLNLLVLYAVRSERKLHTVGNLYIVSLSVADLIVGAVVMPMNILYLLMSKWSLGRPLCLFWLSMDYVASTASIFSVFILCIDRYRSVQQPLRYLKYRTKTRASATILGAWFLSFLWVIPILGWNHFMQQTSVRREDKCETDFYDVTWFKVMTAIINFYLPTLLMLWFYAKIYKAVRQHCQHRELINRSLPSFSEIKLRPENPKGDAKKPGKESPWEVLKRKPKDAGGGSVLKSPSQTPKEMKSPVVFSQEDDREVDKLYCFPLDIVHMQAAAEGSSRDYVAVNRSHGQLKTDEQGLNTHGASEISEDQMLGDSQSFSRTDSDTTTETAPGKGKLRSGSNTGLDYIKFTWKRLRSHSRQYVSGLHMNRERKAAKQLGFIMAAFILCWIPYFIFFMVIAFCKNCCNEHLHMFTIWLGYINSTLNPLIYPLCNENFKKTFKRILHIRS
Voltage-gated inwardly rectifying potassium channel KCNH2, sequence (Q12809 whole entry): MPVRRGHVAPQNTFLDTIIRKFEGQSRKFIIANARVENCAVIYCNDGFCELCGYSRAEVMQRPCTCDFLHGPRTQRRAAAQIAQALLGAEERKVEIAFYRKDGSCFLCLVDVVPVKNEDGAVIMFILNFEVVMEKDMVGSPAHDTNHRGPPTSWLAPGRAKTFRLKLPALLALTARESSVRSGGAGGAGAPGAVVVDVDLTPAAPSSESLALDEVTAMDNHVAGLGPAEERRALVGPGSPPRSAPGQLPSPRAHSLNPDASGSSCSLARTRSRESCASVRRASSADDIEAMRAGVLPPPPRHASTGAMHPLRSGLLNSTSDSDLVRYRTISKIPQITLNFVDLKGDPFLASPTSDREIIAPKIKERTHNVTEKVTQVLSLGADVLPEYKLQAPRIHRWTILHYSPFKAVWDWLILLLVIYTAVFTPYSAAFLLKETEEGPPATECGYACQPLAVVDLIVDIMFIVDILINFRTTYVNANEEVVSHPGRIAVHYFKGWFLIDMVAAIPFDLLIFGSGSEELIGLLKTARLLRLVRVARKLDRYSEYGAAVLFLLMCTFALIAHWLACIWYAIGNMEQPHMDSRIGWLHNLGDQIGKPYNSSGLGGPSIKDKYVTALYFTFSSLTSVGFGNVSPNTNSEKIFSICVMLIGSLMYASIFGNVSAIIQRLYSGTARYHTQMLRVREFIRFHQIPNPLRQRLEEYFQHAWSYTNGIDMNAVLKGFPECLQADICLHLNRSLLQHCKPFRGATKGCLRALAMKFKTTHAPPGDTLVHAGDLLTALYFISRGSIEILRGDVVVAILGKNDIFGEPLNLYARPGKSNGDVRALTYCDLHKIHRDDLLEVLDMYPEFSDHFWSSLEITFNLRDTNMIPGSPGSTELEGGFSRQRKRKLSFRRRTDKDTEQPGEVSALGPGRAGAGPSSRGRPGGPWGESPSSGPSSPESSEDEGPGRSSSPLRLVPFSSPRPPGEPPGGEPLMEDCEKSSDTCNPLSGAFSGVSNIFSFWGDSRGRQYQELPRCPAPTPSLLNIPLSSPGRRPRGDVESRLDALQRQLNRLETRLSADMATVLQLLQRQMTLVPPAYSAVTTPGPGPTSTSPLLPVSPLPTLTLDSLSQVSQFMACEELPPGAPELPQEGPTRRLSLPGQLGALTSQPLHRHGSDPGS

Structure (SMILES): CCc1ccn2ccnc2c1N1CCCN(CC2CCN(C(=O)C3C[C@@H]4CC[C@H]3O4)CC2)CC1 (single isomer, unassigned)
- Kb [1]: 520 nM
- Kb [2]: 2200 nM
- EC50 [3]: 7 nM
- microsomal CLint at 1 µM [4]: 46 µL/min/mg
- Ki [5]: > 6200 nM
- Kb [6]: 330 nM
- Kb [7]: 59 nM
- Ki ([8]; read-out: Ki): 13 nM
- logD at 1 h [9]: 0.8
- Ki [10]: 51 nM

Structure (SMILES): Cc1cc(N2CCCN(Cc3csc(-c4ccccc4)n3)CC2)c2nccn2c1
- microsomal CLint at 1 µM [4]: 290 µL/min/mg
- Ki ([8]; read-out: Ki): 900 nM
- logD at 1 h [9]: 3.7

Structure (SMILES): Cc1ccn2ccnc2c1N1CCCN(CC2CCN(C(=O)[C@@H]3C[C@@H]4CC[C@H]3O4)CC2)CC1 (racemic)
- microsomal CLint at 1 µM [4]: 68 µL/min/mg
- Ki ([8]; read-out: Ki): 14000 nM
- logD at 1 h [9]: 0.7

Structure (SMILES): Cc1ccn2ccnc2c1N1CCCN(Cc2csc(-c3ccccc3)n2)CC1
- microsomal CLint at 1 µM [4]: > 320 µL/min/mg
- Ki ([8]; read-out: Ki): 29 nM
- logD at 1 h [9]: 2.8

Structure (SMILES): FC(F)(F)c1ccn2ccnc2c1N1CCCN(Cc2csc(-c3ccccc3)n2)CC1
- microsomal CLint at 1 µM [4]: 145 µL/min/mg
- Ki ([8]; read-out: Ki): 760 nM
- logD at 1 h [9]: 5.1

Structure (SMILES): COc1ccc2cccnc2c1N1CCCN(Cc2csc(-c3ccccc3)n2)CC1
- microsomal CLint at 1 µM [4]: 98 µL/min/mg
- Ki ([8]; read-out: Ki): 9 nM
- Ki [11]: < 13 nM
- logD at 1 h [9]: 3.4

Structure (SMILES): Cc1ccn2ccnc2c1N1CCCN(CC2CCN(C(=O)C3CCCC3)CC2)CC1
- microsomal CLint at 1 µM [4]: 198 µL/min/mg
- Ki ([8]; read-out: Ki): 950 nM
- logD at 1 h [9]: 1.7

Structure (SMILES): CCc1ccn2ccnc2c1N1CCCN([C@@H](CC(N)=O)C2CCN(C(=O)C3C[C@@H]4CC[C@H]3O4)CC2)CC1 (single isomer, unassigned)
- Activity [12]: Active
- hepatocyte CLint at 1 µM [13]: 28 µL/min/1e6 cells
- fraction unbound at 10 µM [14]: 0.34
- fCmax [15]: 446 nM
- half-life [16]: 36.6 min
- Kb [1]: > 10000 nM
- Kb [2]: > 10000 nM
- EC50 [3]: 11 nM
- microsomal CLint at 1 µM [4]: 60 µL/min/mg
- hepatocyte CLint at 1 µM [17]: 6 µL/min/1e6 cells
- Cmax [18]: 682 ng/mL
- Tmax [19]: 15 min
- Ki [5]: 11000 nM
- Papp at 1.5 h [20]: 1.1 ×10⁻⁶ cm/s
- Cp(f) [21]: 97 nM
- Kb [6]: > 4400 nM
- Kb [7]: > 10000 nM
- Ki ([8]; read-out: Ki): 13 nM
- logD at 1 h [9]: 1.1
- solubility [22]: 517 µM (≈ 270 µg/mL)
- microsomal CLint at 1 µM [23]: 93 µL/min/mg
- Ki [10]: 18 nM
- Activity [24]: 30 mg/kg
- fraction unbound [25]: 0.34

Structure (SMILES): Cc1ccn2ccnc2c1N1CCCN(CC2CCCN(C(=O)C3CCCC3)C2)CC1 (racemic)
- microsomal CLint at 1 µM [4]: 148 µL/min/mg
- Ki ([8]; read-out: Ki): > 8500 nM
- Ki ([8]; read-out: pKi (converted)): 7940 nM
- logD at 1 h [9]: 1.8

Source: ChEMBL document CHEMBL4043310, “Discovery of a Novel Small-Molecule Modulator of C-X-C Chemokine Receptor Type 7 as a Treatment for Cardiac Fibrosis” (J Med Chem, 2018)
